{"source": "paper PMC12100521", "about": "(Chemical Science, 2025)", "key": {"CYP125MRCA [1]": {"test_system": "CYP125MRCA", "test": "UV-Vis spin-state", "type": "binding", "settings": "30 °C, enzyme ~2 μM"}, "CYP125MRCA [2]": {"target": "CYP125MRCA", "test": "UV-Vis difference-spectrum substrate titration", "type": "binding", "settings": "read-out: Kd (Hill model), Table 1"}, "CYP125MRCA [3]": {"test_system": "CYP125MRCA", "test": "In vitro oxidation assay, spinach ferredoxin/ferredoxin reductase/NADPH, GC-MS", "type": "biochemical", "settings": "substrate 100 μM, enzyme 2 μM, 20 h, room temperature"}, "CYP125MRCAAlt [4]": {"test_system": "CYP125MRCAAlt", "test": "UV-Vis spin-state shift binding screen after imidazole treatment", "settings": "enzyme pre-treated with imidazole (~1.3 mM)"}, "CYP125A1 [5]": {"target": "CYP125A1", "settings": "read-out: Kd CYP125A1; cited from earlier work"}, "MmarCYP125A7": {"target": "MmarCYP125A7", "settings": "cited from earlier work"}, "CYP125MRCAAlt [6]": {"test_system": "CYP125MRCAAlt", "test": "In vitro oxidation assay, spinach ferredoxin/ferredoxin reductase/NADPH, GC-MS", "type": "biochemical", "settings": "reconstituted spinach ferredoxin/reductase/NADPH system", "procedure,_shortened": "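Enzyme (2 μM in the method text) and substrate (100 μM) were equilibrated 3 min at room temperature in oxygenated 50 mM Tris, pH 7.4. Added G6P (5 mM), G6PDH (0.7 U/mL), ferredoxin (4 μM), reductase (0.2 U/mL) and catalase (0.03 mg/mL), then NADPH (1 mM). Ran 20 h, quenched with HCl, octanoic acid internal standard, ethyl acetate extraction, BSTFA/TMCS derivatisation, products assigned by mass spectra and retention times.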"}, "Mtb CYP125A1": {"test_system": "Mtb CYP125A1", "settings": "cited from earlier work"}, "CYP125MRCA [7]": {"test_system": "CYP125MRCA", "type": "biochemical", "settings": "1 : 1 mixture of substrates"}, "[8]": {"test_system": "CYP125A1, CYP125A6 and CYP125A7", "settings": "cited from earlier work"}, "CYP125A1 [9]": {"test_system": "CYP125A1", "settings": "cited from earlier work"}}, "note": "Where “and” joins values, the source holds several entries; their conditions need not be identical. Identical values can stand only once."}
{"smiles": "CC(C)CCC[C@@H](C)[C@H]1CC[C@H]2[C@@H]3C[C@@H]4O[C@@]45C[C@@H](O)CC[C@]5(C)[C@H]3CC[C@]12C", "note": "[5,6α-epoxycholesterol]", "values": [{"measurement": "Substrate-induced shift of the Soret band (LS to HS)", "setting": "CYP125MRCA [1]", "value": "Complete or near-complete spin-state shifts"}]}
{"smiles": "CC(C)CCC[C@@H](C)[C@H]1CC[C@H]2[C@@H]3C(=O)C=C4C[C@@H](O)CC[C@]4(C)[C@H]3CC[C@]12C", "note": "[7-ketocholesterol]", "values": [{"measurement": "Substrate-induced shift of the Soret band (LS to HS)", "setting": "CYP125MRCA [1]", "value": "Complete or near-complete spin-state shifts"}]}
{"smiles": "CC(C)CCC[C@@H](C)[C@H]1CC[C@H]2[C@@H]3[C@H](O)C=C4C[C@@H](O)CC[C@]4(C)[C@H]3CC[C@]12C", "note": "[7α-hydroxycholesterol]", "values": [{"measurement": "Substrate-induced shift of the Soret band (LS to HS)", "setting": "CYP125MRCA [1]", "value": "Complete or near-complete spin-state shifts"}]}
{"smiles": "CC(C)CCC[C@@H](C)[C@H]1CC[C@H]2[C@@H]3[C@@H](O)C=C4C[C@@H](O)CC[C@]4(C)[C@H]3CC[C@]12C", "note": "[7β-hydroxycholesterol]", "values": [{"measurement": "Substrate-induced shift of the Soret band (LS to HS)", "setting": "CYP125MRCA [1]", "value": "Complete or near-complete spin-state shifts"}]}
{"smiles": "CC(C)[C@H](C)CC[C@@H](C)[C@H]1CC[C@H]2[C@@H]3CC=C4C[C@@H](O)CC[C@]4(C)[C@H]3CC[C@]12C", "note": "[campesterol]", "values": [{"measurement": "Kd", "setting": "CYP125MRCA [2]", "value": "4190 ± 50", "unit": "nM"}, {"measurement": "Substrate-induced shift of the Soret band (LS to HS)", "setting": "CYP125MRCA [1]", "value": "complete shift of the Soret band to the high spin peak at ∼391 nm"}, {"measurement": "Oxidation by CYP125MRCA (products by GC-MS)", "setting": "CYP125MRCA [3]", "value": "able to effectively oxidise"}]}
{"smiles": "CC(C)CCC[C@@H](C)[C@H]1CC[C@H]2[C@@H]3CCC4=CC(=O)CC[C@]4(C)[C@H]3CC[C@]12C", "note": "[cholest-4-en-3-one]", "values": [{"measurement": "Kd", "setting": "CYP125MRCA [2]", "value": "850 ± 20", "unit": "nM"}, {"measurement": "Substrate-induced shift of the Soret band (LS to HS)", "setting": "CYP125MRCA [1]", "value": "completely shift the Soret band to ∼390 nm"}, {"measurement": "Binding detected by shift back to HS peak", "setting": "CYP125MRCAAlt [4]", "value": "found to bind"}, {"measurement": "Oxidation by CYP125MRCA (products by GC-MS)", "setting": "CYP125MRCA [3]", "value": "able to oxidise"}, {"measurement": "Kd", "setting": "CYP125A1 [5]", "value": "1180 ± 110", "unit": "nM"}, {"measurement": "Kd", "setting": "MmarCYP125A7", "value": "700 ± 400", "unit": "nM"}]}
{"smiles": "CC(C)CCC[C@@H](C)[C@H]1CC[C@H]2[C@@H]3CC=C4C[C@@H](O)CC[C@]4(C)[C@H]3CC[C@]12C", "note": "[cholesterol]", "values": [{"measurement": "Kd", "setting": "CYP125MRCA [2]", "value": "2000 ± 50", "unit": "nM"}, {"measurement": "Substrate-induced shift of the Soret band (LS to HS)", "setting": "CYP125MRCA [1]", "value": "completely shift the Soret band to ∼390 nm"}, {"measurement": "Binding detected by shift back to HS peak", "setting": "CYP125MRCAAlt [4]", "value": "found to bind"}, {"measurement": "Oxidation by CYP125MRCA (products by GC-MS)", "setting": "CYP125MRCA [3]", "value": "able to oxidise and 26-cholestenoic acid being the major product"}, {"measurement": "Oxidation by CYP125MRCAAlt (products by GC-MS)", "setting": "CYP125MRCAAlt [6]", "value": "able to oxidise cholesterol, albeit with a lower efficiency and 26-hydroxycholesterol being the major product"}, {"measurement": "Kd", "setting": "CYP125A1 [5]", "value": "110 ± 60", "unit": "nM"}, {"measurement": "Preference for cholesterol over sitosterol", "setting": "Mtb CYP125A1", "value": 1.8, "unit": "fold"}]}
{"smiles": "CC(C)=CCC[C@@H](C)[C@H]1CC[C@H]2[C@@H]3CC=C4C[C@@H](O)CC[C@]4(C)[C@H]3CC[C@]12C", "note": "[desmosterol]", "values": [{"measurement": "Substrate-induced shift of the Soret band (LS to HS)", "setting": "CYP125MRCA [1]", "value": "minimal perturbations of the heme centre"}]}
{"smiles": "CC(C)[C@@H](C)/C=C/[C@@H](C)[C@H]1CC[C@H]2C3=CC=C4C[C@@H](O)CC[C@]4(C)[C@H]3CC[C@]12C", "note": "[ergosterol]", "values": [{"measurement": "Substrate-induced shift of the Soret band (LS to HS)", "setting": "CYP125MRCA [1]", "value": "minimal perturbations of the heme centre"}]}
{"smiles": "CC[C@H](CC[C@@H](C)[C@H]1CC[C@H]2[C@@H]3CCC4=CC(=O)CC[C@]4(C)[C@H]3CC[C@]12C)C(C)C", "note": "[stigmast-4-en-3-one]", "values": [{"measurement": "Kd", "setting": "CYP125MRCA [2]", "value": "1610 ± 110", "unit": "nM"}, {"measurement": "Substrate-induced shift of the Soret band (LS to HS)", "setting": "CYP125MRCA [1]", "value": "complete shift of the Soret band to the high spin peak at ∼391 nm"}, {"measurement": "Binding detected by shift back to HS peak", "setting": "CYP125MRCAAlt [4]", "value": "found to bind"}, {"measurement": "Preference for stigmast-4-en-3-one versus cholest-4-en-3-one", "setting": "CYP125MRCA [7]", "value": 3.2, "unit": "fold"}]}
{"smiles": "CC[C@H](/C=C/[C@@H](C)[C@H]1CC[C@H]2[C@@H]3CC=C4C[C@@H](O)CC[C@]4(C)[C@H]3CC[C@]12C)C(C)C", "note": "[stigmasterol]", "values": [{"measurement": "Kd", "setting": "CYP125MRCA [2]", "value": "2040 ± 120", "unit": "nM"}, {"measurement": "Substrate-induced shift of the Soret band (LS to HS)", "setting": "CYP125MRCA [1]", "value": "complete shift of the Soret band to the high spin peak at ∼391 nm"}]}
{"smiles": "C=C1CC[C@H](O)C/C1=C/C=C1\\CCC[C@]2(C)[C@@H]([C@H](C)CCCC(C)C)CC[C@@H]12", "note": "[vitamin D3, cholecalciferol]", "values": [{"measurement": "Kd", "setting": "CYP125MRCA [2]", "value": "1600 ± 220", "unit": "nM"}, {"measurement": "Substrate-induced shift of the Soret band (LS to HS)", "setting": "CYP125MRCA [1]", "value": "complete shift in the Soret band to HS"}, {"measurement": "Binding detected by shift back to HS peak", "setting": "CYP125MRCAAlt [4]", "value": "found to bind"}, {"measurement": "Oxidation by CYP125MRCA (products by GC-MS)", "setting": "CYP125MRCA [3]", "value": "oxidised by CYP125MRCA into four hydroxylation products and one partially underivatised alcohol product"}, {"measurement": "Oxidation by CYP125MRCAAlt (products by GC-MS)", "setting": "CYP125MRCAAlt [6]", "value": "No 25- or 26-hydroxylation activity"}, {"measurement": "Spectral shift in the Soret band", "setting": "[8]", "value": "does not induce a spectral shift in the Soret band"}, {"measurement": "Oxidation of vitamin D3 by CYP125A1", "setting": "CYP125A1 [9]", "value": "does not oxidise"}]}
